In ChEMBL document CHEMBL1142564, “Lanostane triterpenoids and triterpene glycosides from the fruit body of Fomitopsis pinicola and their inhibitory activity against COX-1 and COX-2” (J Nat Prod, 2005):

Assays:
[1] = Inhibition of sheep placental COX2 by liquid scintillation counter
[2] = target: T1, Prostaglandin G/H synthase 1 (Ovis aries) (UniProt P05979); test: Inhibition of COX1 from ram seminal vesicles at 10 ug/ml by liquid scintillation counter
T1 sequence (whole entry): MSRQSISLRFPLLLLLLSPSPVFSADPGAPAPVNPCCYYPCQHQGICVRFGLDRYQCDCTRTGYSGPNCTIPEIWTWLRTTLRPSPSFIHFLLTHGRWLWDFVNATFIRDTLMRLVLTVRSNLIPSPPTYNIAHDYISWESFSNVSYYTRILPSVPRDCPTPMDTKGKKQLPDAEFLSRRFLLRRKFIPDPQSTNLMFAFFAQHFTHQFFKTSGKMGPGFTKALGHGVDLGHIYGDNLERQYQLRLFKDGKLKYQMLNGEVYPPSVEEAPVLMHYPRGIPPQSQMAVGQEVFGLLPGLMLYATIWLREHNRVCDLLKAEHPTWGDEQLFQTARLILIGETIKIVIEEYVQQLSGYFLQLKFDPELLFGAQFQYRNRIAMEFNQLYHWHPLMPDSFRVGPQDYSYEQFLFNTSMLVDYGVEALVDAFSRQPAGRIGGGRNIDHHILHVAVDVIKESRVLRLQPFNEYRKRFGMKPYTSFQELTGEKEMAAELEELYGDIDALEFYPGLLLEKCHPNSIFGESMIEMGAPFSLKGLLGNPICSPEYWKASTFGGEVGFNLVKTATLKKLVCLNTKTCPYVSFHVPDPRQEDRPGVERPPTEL

[3] = target: Prostaglandin G/H synthase 2 (Ovis aries, UniProt P79208); test: Inhibition of sheep placental COX2 by liquid scintillation counter
How it was run: (§1)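 Enzymes used were ram seminal vesicle COX-1 and sheep placenta COX-2 (70% pure), 2 units each, in 0.1 M Tris-HCl pH 7.5 with 1 mM hematin and 2 mM phenol. Sample was preincubated 2 min at 37 °C, then 51.4 µM [1-14C]arachidonic acid was added for 2 min at 37 °C. Extraction used hexane-EtOAc (2:1); PGE2 was measured by radioimmunoassay with scintillation counting. IC50 came from duplicate four-point titration.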

[4] = target: T2, Prostaglandin G/H synthase 1 (Ovis aries, UniProt P05979); test: Inhibition of COX1 from ram seminal vesicles by liquid scintillation counter
T2 sequence (P05979 whole entry): T1 sequence (whole entry)
How it was run: as §1

[5] = system: Prostaglandin G/H synthase 2 (Ovis aries); test: Inhibition of sheep placental COX2 at 10 ug/ml by liquid scintillation counter

Chain of Prostaglandin G/H synthase 2 (P79208 whole entry, looked up): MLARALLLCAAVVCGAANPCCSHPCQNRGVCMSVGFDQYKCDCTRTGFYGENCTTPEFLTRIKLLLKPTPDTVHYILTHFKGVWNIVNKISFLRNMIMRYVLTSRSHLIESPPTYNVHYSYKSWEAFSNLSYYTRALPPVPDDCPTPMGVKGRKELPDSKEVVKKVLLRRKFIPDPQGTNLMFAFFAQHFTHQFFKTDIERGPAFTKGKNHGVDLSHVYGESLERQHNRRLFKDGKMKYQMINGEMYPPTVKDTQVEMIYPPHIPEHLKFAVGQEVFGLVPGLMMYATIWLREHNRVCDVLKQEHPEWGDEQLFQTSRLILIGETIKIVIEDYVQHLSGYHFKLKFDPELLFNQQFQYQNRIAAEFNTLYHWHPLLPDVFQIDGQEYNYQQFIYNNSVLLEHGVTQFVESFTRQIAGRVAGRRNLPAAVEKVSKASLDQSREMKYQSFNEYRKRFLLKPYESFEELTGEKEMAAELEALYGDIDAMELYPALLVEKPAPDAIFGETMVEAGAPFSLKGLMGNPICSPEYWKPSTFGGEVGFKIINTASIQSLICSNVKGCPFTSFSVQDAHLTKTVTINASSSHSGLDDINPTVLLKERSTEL

Row | SMILES | INH [1] [×10⁻⁵ M] | inhibition [2] [%] | IC50 [3] [µM] | IC50 [4] [µM] | inhibition [5] [%]
1 | C=C(CC[C@@H](C(=O)O[C@@H]1OC[C@@H](O)[C@H](O)[C@H]1O)[C@H]1CC[C@@]2(C)C3=C(CC[C@]12C)[C@@]1(C)CC[C@@H](OC(C)=O)C(C)(C)[C@@H]1CC3)C(C)C | 1.85 | 21.7 |  |  | 
2 | CC(C)(O)[C@@H](O)CC[C@@H](C(=O)O)[C@H]1CC[C@@]2(C)C3=C(CC[C@]12C)[C@@]1(C)CCC(=O)C(C)(C)[C@@H]1CC3 [FOMITOPINIC ACID A] |  | 18.1 | 1.15 |  | 
3 | CC(C)=CCC[C@@H](C(=O)O[C@@H]1OC[C@@H](O)[C@H](O)[C@H]1O)[C@H]1CC[C@@]2(C)C3=C(CC[C@]12C)[C@@]1(C)CCC(=O)C(C)(C)[C@@H]1CC3 [FOMITOSIDE C] |  |  | 5110 | 1910 | 
4 | C=C(CC[C@@H](C(=O)O[C@@H]1OC[C@@H](O)[C@H](O)[C@H]1O)[C@H]1CC[C@@]2(C)C3=C(CC[C@]12C)[C@@]1(C)CCC(=O)C(C)(C)[C@@H]1CC3)C(C)C [FOMITOSIDE D] |  |  | 2390 | 3330 | 
5 | CC(=O)O[C@@H]1CC[C@]2(C)C3=C(CC[C@H]2C1(C)C)[C@]1(C)CC[C@H]([C@@H](C/C=C/C(C)(C)O)C(=O)O[C@@H]2OC[C@@H](O)[C@H](O)[C@H]2O)[C@@]1(C)CC3 [FOMITOSIDE E] |  | 57.2 | 0.15 |  | 
6 | CC(=O)O[C@@H]1CC[C@]2(C)C3=C(CC[C@H]2C1(C)C)[C@]1(C)CC[C@H]([C@@H](CCC=C(C)C)C(=O)O[C@@H]2OC[C@@H](O)[C@H](O)[C@H]2O)[C@@]1(C)CC3 [FOMITOSIDE F] |  | 27.5 | 1.13 |  | 
7 | COC(=O)CC(C)(O)CC(=O)O[C@@H]1CC[C@]2(C)C3=C(CC[C@H]2C1(C)C)[C@]1(C)CC[C@H]([C@@H](CCC=C(C)C)C(=O)O[C@@H]2OC[C@@H](O)[C@H](O)[C@H]2O)[C@@]1(C)CC3 (some centres undefined) [FOMITOSIDE H] |  |  |  | 73.9 | 70.1
